A selection: hits, their analogues and other compounds. The true share with any hit is near 1.7%.
SUMO1 PPI mod = modulators of human SUMO1-mediated protein-protein interactions; inhibition, % at 20 µM; P63165; SUMO1 binding to a labelled peptide, TR-FRET, 1 h; 0.33% of 360,000 active; in the data active = inhibition above about 37%
STEP inh = blocks human striatal-enriched tyrosine phosphatase; P54829; inhibition, % at 20 µM; recombinant STEP, OMFP fluorogenic substrate, fluorescence; 0.25% of 360,000 active; AID 588621;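 active = inhibition at 20 µM, scaled per plate between control wells, above about 37%, limit read from the data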;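 also: 0% = DMSO with enzyme and substrate and 100% = substrate only without enzyme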
Target sequence (P54829 whole entry, looked up): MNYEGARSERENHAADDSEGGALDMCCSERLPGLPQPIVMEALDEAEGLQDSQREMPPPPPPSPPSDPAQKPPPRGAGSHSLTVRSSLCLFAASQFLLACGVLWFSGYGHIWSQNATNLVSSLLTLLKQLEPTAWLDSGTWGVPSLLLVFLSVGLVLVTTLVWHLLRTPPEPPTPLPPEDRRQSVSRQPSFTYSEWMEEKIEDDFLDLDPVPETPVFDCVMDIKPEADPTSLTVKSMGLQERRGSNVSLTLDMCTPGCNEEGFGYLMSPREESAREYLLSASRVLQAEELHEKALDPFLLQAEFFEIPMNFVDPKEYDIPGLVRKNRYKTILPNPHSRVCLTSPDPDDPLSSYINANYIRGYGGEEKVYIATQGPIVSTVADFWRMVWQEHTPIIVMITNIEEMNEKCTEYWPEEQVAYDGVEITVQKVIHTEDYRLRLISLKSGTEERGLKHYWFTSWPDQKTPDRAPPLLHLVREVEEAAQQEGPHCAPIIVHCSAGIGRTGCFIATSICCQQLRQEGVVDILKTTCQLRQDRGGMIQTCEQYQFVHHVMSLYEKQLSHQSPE
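Test system: STEP tyrosine phosphatase / Reagent: OMFP at 25 µM / Doses: 20 µM, 1% DMSO / Read-out: percent inhibition scaled to no-enzyme and uninhibited-enzyme controls, plate-pattern corrected / Detection: FITC-channel fluorescence of OMFP product / Medium: Bis-Tris buffer pH 6.0, 2.5 mM DTT, 0.005% Tween 20 / Schedule: 20 min at room temperature, dark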
Scp-1 inhibitor = Scp-1 (human) phosphatase inhibition | Q9GZU7 | Recombinant Scp1, phosphopeptide, malachite green phosphate absorbance | inhibition, % at 20 µM | 0.88% of 340,000 active;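 active = inhibition above about 50% at 20 µM, limit read from the data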;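 also: plate controls were DMSO wells with enzyme for no effect and wells lacking enzyme for full effect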
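Test system: SCP-1 catalytic domain; Buffer or medium: Acidic Tris acetate buffer with magnesium and detergent; Also added: Phosphorylated 17-residue peptide substrate; Compound: single 20 µM dose, 1% DMSO; Schedule: enzyme reaction 45 min at room temperature, colour 5 min, stabilisation 30 min; Signal: Phosphate-binding colour reagent, absorbance read at 630 nm.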
DSG3 Ab inh = blocks pemphigus antibody binding to human desmoglein-3; P32926; DSG3-coupled beads, scFv-anti-DSG3-GFP binding, flow cytometry; hits give low values; binding (percent of control), % at 10 µM; 0.48% of 310,000 active; AID 588358;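 active = binding more than 3 SD below its plate's average and above zero; inconclusive = below that plate limit but binding exactly zero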;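 also: hits lower antibody fragment binding to DSG3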
LMPTP inh = blocks human LMPTP phosphatase; P24666; recombinant LMPTP-A, OMFP fluorogenic substrate, fluorescence intensity; inhibition, % at 20 µM; 0.22% of 360,000 active;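 active = compounds that cut the enzyme signal by at least half of the control window in the single-dose screen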;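 also: plate controls were DMSO wells with enzyme plus substrate for no effect and substrate without enzyme for full effect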
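Assay system: LMPTP-A, protein tyrosine phosphatase of low molecular weight / Medium: pH 6.0 Bis-Tris buffer with DTT and Triton X-100 / Schedule: 50 min enzyme reaction at room temperature, protected from light / Measured by: endpoint fluorescence intensity from OMFP dephosphorylation / Read-out basis: % inhibition relative to no-enzyme and uninhibited control wells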
* = called active by the depositor; u = inconclusive; x = not tested or not shown; ! = not active in a repeat.

SMILES	SUMO1 PPI mod	STEP inh	Scp-1 inhibitor	DSG3 Ab inh	LMPTP inh
CN1C(=O)N(CC(=O)NCc2ccc(Cl)cc2Cl)C(=O)C12CCCCC2	-2	0	-2	99	0
COc1cc(C(=O)NCC2CCCO2)ccc1OCc1ccc(Cl)cc1Cl (stereo not given)	7	-2	-5	81*	2
Cc1nn(C)c(C(=O)Nc2ccc(S(=O)(=O)NC34CC5CC(CC(C5)C3)C4)cc2)c1Br	-1	-3	-10	17*	5
CCNC(=O)COC(=O)c1cc(-c2ccco2)nc2ccccc12	-2	0	70*	98	5
COc1ccc(-n2cccc2/C=C2\C(=N)N3N=C(c4ccco4)SC3=NC2=O)cc1	103*	87*	82*	84	51*
COc1ccc(/C=N/N=C2/NC(=O)C(CC(=O)O)S2)cc1OCc1ccc(Cl)cc1 (stereo not given)	11	2	-9	104	0
Cc1ccc(NC(=O)COC(=O)C(NS(=O)(=O)c2ccc(Cl)cc2)C(C)O)c(Br)c1 (stereo not given)	6	-3	-5	53*	0
O=C(COC(=O)c1ccco1)Nc1ccc2[nH]c(=O)[nH]c2c1	51*	-3	-5	97	0
COc1ccc(N2CSC3=C(C#N)C(c4cccc(OC)c4OC)CC(=O)N3C2)cc1 (stereo not given)	-8	1	52*	96	5
O=C(Cn1nnc(-c2ccccc2NC(=O)c2ccco2)n1)Nc1ccccc1	0	-1	-10	6.9*	9
Cc1ccc(-n2ncc3c2CCCC3NC(=O)c2ccoc2)cc1C (stereo not given)	5	-1	-5	105	1
C[N+]1(CC(O)COCC2COc3ccccc3O2)CCOCC1 (stereo not given)	1	-3	106*	91	0
O=C(NCc1ccccc1)c1ncn(Cc2ccccc2)c1C(=O)NCc1ccccc1	7	-1	-14	107	2
CC1CCN(C(=O)CCCOc2ccc(Cl)cc2)CC1	1	0	-6	100	0
O=C(O)/C=C/c1ccc([N+](=O)[O-])o1	-1	31	58*	102	11
CC(=O)N=Nc1[nH]c(N)c2ccccc12	-2	0	-4	95	-4
O=C(NNC(=O)c1cccc2ccccc12)c1ccc(Cl)c(Cl)c1	-2	-1	-3	116	0
Cc1cccc(N=C2NC(=O)/C(=C\c3cccs3)S2)c1	-6	2	-7	107	4
CCCNC(=O)c1ccc2nc(-c3ccccc3)c(-c3ccccc3)nc2c1	-17	1	-10	77	1
C/C(=C\C(=O)c1ccc(Cl)cc1)Nc1ccc(N2CCOCC2)cc1	-3	-3	-7	101	-1
Nc1nnn(CC(=O)N/N=C/c2cccc(Cl)c2)n1	-1	-2	-11	77*	-2
CN(C)c1ccc(NC(=S)c2ccc3ccccc3n2)cc1	-19	68*	-4	90	7
C/C(CC(=O)NCc1ccco1)=N\NC(=O)C(c1ccccc1)c1ccccc1	49*	-2	-3	103	2
CCCc1cc(=O)oc2cc(OCC(=O)NCc3ccccn3)ccc12	8	1	-9	109	0
COCCCn1c(=O)c2ccccc2n(Cc2ccccc2)c1=O	4	0	-7	100*	-1
SMILES	SUMO1 PPI mod	STEP inh	Scp-1 inhibitor	DSG3 Ab inh	LMPTP inh
Cn1c(=O)cc(OCC(=O)NCCc2ccc(Cl)cc2)c2ccccc21	1	-1	-6	95	-2
Cc1nn(-c2cccc(C(F)(F)F)c2)c(=O)c2ccccc12	6	-2	-14	94*	1
CCOC(=O)C1=C(C)N(C)C(=O)NC1c1cccc(O)c1 (stereo not given)	56*	-1	3	102	0
CCc1ccccc1NC(=O)c1ccc(CN2CCC(Cc3ccccc3)CC2)cc1	1	4	15	104	0
O=C(O)c1ccc(N2C(=O)/C(=C/c3ccc(-c4ccc([N+](=O)[O-])cc4)o3)C=C2c2ccccc2)cc1	103*	87*	66*	30	79*
N#Cc1c(-c2ccccc2)nc(SCC(=O)N2c3ccccc3Sc3ccccc32)[nH]c1=O	47*	-4	-2	93	4
CCOC(=O)N/N=C/c1cn(Cc2ccc(F)cc2)c2ccccc12	1	0	-11	115	0
CCOc1ccc(N(CC(=O)NCCSCc2ccco2)S(=O)(=O)c2ccc(C)cc2)cc1	5	1	-5	81*	1
S=c1[nH]nc(-c2cccnc2)n1/N=C/C=C/c1ccccc1	-11	2	9	105	-2
Cc1ccsc1C(=O)N1CCCC(C)(C(=O)NS(=O)(=O)C2CC2)C1 (stereo not given)	5	1	x	x	-1
Cc1ccc(S(=O)(=O)N(C)C[C@H]2OCc3cn(nn3)CCCC(=O)N([C@H](C)CO)C[C@@H]2C)cc1	1	2	x	98	-1
Cc1ccc(NC(=O)COCC(=O)Nc2ccc(C)cc2)cc1	2	0	4	106	0
COC(=O)C(C(=O)OC)c1ccc(NC(=O)c2cccc(Cl)c2)cc1	2	0	-2	85*	0
O=C(c1ccco1)N1CCN(Cc2ccccc2Br)CC1	-7	0	-8	72*	-2
O=C(O)CCCn1cc(NC(=O)COc2cc(F)ccc2[N+](=O)[O-])cn1	-10	2	-9	100	0
N[C@@H](Cc1cc(I)c(Oc2ccc(O)c(I)c2)c(I)c1)C(=O)O	40*!	-3	27	89	32
CCN1CCc2nc(N)sc2C1	-2	96*	-12	109	1
O=C(O)CCCCCn1c(SCc2cc(=O)n3ccccc3n2)nc2ccsc2c1=O	-8	-1	8	x	-1
CC(=O)C1=C(C)NC(SCC(=O)c2ccc(Cl)cc2Cl)=C(C#N)C1c1ccco1 (stereo not given)	-17	2	-3	77*	4
Cc1nc2cc(NC(=O)c3ccc(Br)s3)ccc2s1	-1	41*	7	109	3
CCOC(=O)c1ccc(N2C(=O)c3n[nH]c(C)c3C2c2ccc(OC)cc2)cc1 (stereo not given)	-1	0	-6	75	1
O=C(N/N=C/C(Br)=C/c1ccccc1)c1cccs1	-14	-2	-7	107	2
CCc1nnc(NC(=O)c2ccc(S(=O)(=O)N(C)Cc3ccccc3)cc2)o1	6	2	-5	106	-2
CCC(=O)N1N=C(c2ccc(Cl)cc2)CC1c1ccco1 (stereo not given)	-3	4	-10	x	-1
O=C(CSc1n[nH]c(=O)n1Cc1ccccc1)Nc1ccc(F)c(F)c1F	-2	0	-3	100	-1
Cc1ccc(C(=O)Nc2ccc(S(=O)(=O)NC3=NCCCCC3)cc2)cc1S(=O)(=O)N1CCOCC1	5	-1	2	98	-1
CCOC(=O)N/N=C/c1c(F)c(F)c(F)c(F)c1F	-3	-2	-7	85	-1

High-throughput results as filed in PubChem BioAssay.
